Experiments:
[1] = target: Thymidine phosphorylase (Escherichia coli K-12) (UniProt P07650); test: In vitro percent of phosphorolysis after incubation with Escherichia coli thymidine phosphorylase for 10 min at 37 degree C; format: functional
In short: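 E. coli thymidine phosphorylase diluted in 10 mM Tris-HCl pH 7.3 with EDTA, plus 100 mM KH2PO4 pH 7.1 (stock), prewarmed to 37 °C. Substrate added, 10 min at 37 °C, stopped with ice-cold methanol, spun. HPLC-UV at 230 nm tracked substrate loss or appearance of base. Thymidine used as control substrate; each run at least twice.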

[2] = Therapeutic index of IC50 to EC50; details: read-out: TI
In short: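 TI = IC50/EC50, both from the NCI CEM cell screen. IC50 is the drug concentration giving 50% survival of uninfected untreated controls. EC50 is the concentration giving 50% survival of HIV-1-infected cells relative to uninfected untreated controls.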

[3] = Effective concentration in vitro against HIV-1-infected CEM cells relative to uninfected untreated controls; details: ccrf-cem
CCRF-CEM [4] = test: Inhibitory concentration (cytotoxic activity) which results in a 50% survival of […]; format: functional, cell-based; details: Homo sapiens
In short: (§1)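 Cytotoxicity run in the NCI AIDS screening program on CEM T4 lymphocytes alongside the anti-HIV test. IC50 = drug concentration giving 50% survival of uninfected untreated control cells. AZT control tested concurrently.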

[5] = target: Human immunodeficiency virus 1 (Human immunodeficiency virus 1, UniProt Q72547); test: Effective concentration (in vitro anti-HIV activity ) which produces a 50% survival of HIV-1-infected CEM cells relative to uninfected untreated controls; Inactive; format: functional, cell-based; details: ccrf-cem
In short: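 HIV-1-infected CEM (T4 lymphocyte) cells given small amounts of virus, allowing one complete replication cycle to cause cell killing. Read-out: protection from cytolysis (cell survival) relative to uninfected untreated controls. EC50 is the drug concentration giving 50% survival of infected cells. AZT-treated positive control run concurrently under identical conditions. Run through the NCI Developmental Therapeutics Program AIDS antiviral screen.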

Mus musculus [6] = species on record: Mus musculus; test: In vitro percent of 3''-azido-3''-deoxythymidine (AZT) formed upon incubation with mouse blood for 10 min at 37 degree C; format: functional
In short: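 Heparinized mouse blood from cardiac puncture mixed 1:1 by volume with compound (1 mg/mL stock in water). Incubated 10 min at 37 °C, quenched with ice-cold methanol, 10 min on ice, then centrifuged. Supernatant dried under N2 and redissolved in methanol; AZT quantified by HPLC-UV at 230/265 nm.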

Mus musculus [7] = species on record: Mus musculus; test: In vitro percent of 3''-azido-3''-deoxythymidine (AZT) formed upon incubation with mouse liver homogenate for 30 min at 37 degree C; format: functional
In short: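 Livers of three Balb/c mice homogenized in 0.1 M Tris pH 8.2, spun at 49000g for 2 h at 4 °C; supernatant (soluble enzyme fraction) used. Compound (1 mg/mL stock) incubated with the fraction 30 min at 37 °C, mixed with equal volume methanol, centrifuged. Supernatant dried and redissolved; AZT quantified by HPLC, UV 230 and 265 nm.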

[8] = Regeneration of the 5,6-Olefinic bond was measured as percent of 3''-azido-3''-deoxythymidine (AZT) formed upon incubation with Glutathione for 30 min at 37 degree C; format: functional
In short: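 Compound incubated with reduced glutathione at a compound:GSH mole ratio of 1:2 (1:5 for some analogs) in phosphate buffer pH 7.4 at 37 °C, for times up to 24 h. AZT formed quantified by HPLC, UV 230 nm (dihydro compound) and 265 nm (AZT), water:methanol 7:3 eluent.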

CCRF-CEM [9] = test: Inhibitory concentration (cytotoxic activity) which results in a 50% survival of […]; ND=Not determined; format: functional, cell-based; details: Homo sapiens; in short: as §1

Chain of Thymidine phosphorylase (Escherichia coli K-12) (P07650 whole entry, looked up): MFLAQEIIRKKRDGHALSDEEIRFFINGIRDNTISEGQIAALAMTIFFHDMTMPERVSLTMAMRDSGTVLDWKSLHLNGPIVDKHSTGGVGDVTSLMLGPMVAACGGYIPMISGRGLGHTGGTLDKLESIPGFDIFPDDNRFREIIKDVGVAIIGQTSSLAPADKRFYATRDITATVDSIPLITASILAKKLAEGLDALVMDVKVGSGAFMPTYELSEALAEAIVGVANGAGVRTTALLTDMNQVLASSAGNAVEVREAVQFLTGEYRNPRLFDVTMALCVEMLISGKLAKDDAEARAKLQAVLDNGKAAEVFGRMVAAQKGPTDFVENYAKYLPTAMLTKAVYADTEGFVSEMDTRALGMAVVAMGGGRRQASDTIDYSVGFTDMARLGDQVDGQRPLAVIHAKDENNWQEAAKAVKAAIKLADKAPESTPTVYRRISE

Structure (SMILES)	Phosphorolysis [1] [%]	selectivity ratio [2]	IC50 (CCRF-CEM [4]) [µM]	EC50 [5]	AZT formation (Mus musculus [6]) [%]	AZT formation (Mus musculus [7]) [%]	AZT formation [8] [%]	further results
Cc1cn([C@H]2C[C@H](N=[N+]=[N-])[C@@H](CO)O2)c(=O)[nH]c1=O [ZIDOVUDINE]	0	> 10000	–	–	–	–	–	EC50 [3]: 0.003 µM
CC(C)O[C@H]1N(C2CC(N=[N+]=[N-])C(CO)O2)C(=O)NC(=O)[C@]1(C)Cl (some centres not stated)	–	–	> 200	Not Active	–	–	–	–
CC1(Cl)C(=O)NC(=O)N([C@H]2C[C@H](N=[N+]=[N-])[C@@H](CO)O2)C1N=[N+]=[N-] (some centres not stated)	–	235	350	–	–	–	–	–
CCO[C@H]1N(C2CC(N=[N+]=[N-])C(CO)O2)C(=O)NC(=O)[C@@]1(C)Cl (some centres not stated)	–	–	> 200	Not Active	–	–	–	–
CO[C@@H]1N(C2CC(N=[N+]=[N-])C(CO)O2)C(=O)NC(=O)[C@@]1(C)I (some centres not stated)	0	1250	6.42	–	100	96	100	–
CCO[C@H]1N(C2CC(N=[N+]=[N-])C(CO)O2)C(=O)NC(=O)[C@]1(C)Br (some centres not stated)	0	2740	18.5	–	–	–	100	–
CO[C@H]1N([C@H]2C[C@H](N=[N+]=[N-])[C@@H](CO)O2)C(=O)NC(=O)C1(C)Cl (some centres not stated)	–	155	> 890	–	–	–	–	–
CCCCCCCCO[C@H]1N(C2CC(N=[N+]=[N-])C(CO)O2)C(=O)NC(=O)[C@]1(C)Cl (some centres not stated)	–	–	–	Not Active	–	–	–	IC50 (CCRF-CEM [9]): 37.5 µM
CCCCCCCCO[C@H]1N(C2CC(N=[N+]=[N-])C(CO)O2)C(=O)NC(=O)[C@]1(C)Br (some centres not stated)	–	14	12.4	–	–	–	–	–
CO[C@H]1N(C2CC(N=[N+]=[N-])C(CO)O2)C(=O)NC(=O)[C@]1(C)I (some centres not stated)	0	5900	18.7	–	100	79	100	–
CO[C@@H]1N(C2CC(N=[N+]=[N-])C(CO)O2)C(=O)NC(=O)[C@@]1(C)Br (some centres not stated)	0	152	42.5	–	88	44	77	–
Cc1cn([C@H]2C[C@H](O)[C@@H](CO)O2)c(=O)[nH]c1=O	72	–	–	–	–	–	–	–
CO[C@H]1N(C2CC(N=[N+]=[N-])C(CO)O2)C(=O)NC(=O)[C@]1(C)Cl (some centres not stated)	0	–	–	–	0	0	0	–
CC1(Br)C(=O)NC(=O)N([C@H]2C[C@H](N=[N+]=[N-])[C@@H](CO)O2)C1N=[N+]=[N-] (some centres not stated)	–	< 1	176	–	–	–	–	–
CCCCCCCCCCCCCCCCO[C@H]1N(C2CC(N=[N+]=[N-])C(CO)O2)C(=O)NC(=O)[C@]1(C)Br (some centres not stated)	–	–	11	Not Active	–	–	–	–
CCCCCCCCCCCCCCCCO[C@H]1N(C2CC(N=[N+]=[N-])C(CO)O2)C(=O)NC(=O)[C@]1(C)Cl (some centres not stated)	–	–	31	Not Active	–	–	–	–
CO[C@H]1N(C2CC(N=[N+]=[N-])C(CO)O2)C(=O)NC(=O)[C@@]1(C)Cl (some centres not stated)	0	–	–	–	0	0	0	–
CO[C@@H]1N(C2CC(N=[N+]=[N-])C(CO)O2)C(=O)NC(=O)[C@@]1(C)Cl (some centres not stated)	0	–	–	–	0	0	0	–
CO[C@H]1N(C2CC(N=[N+]=[N-])C(CO)O2)C(=O)NC(=O)[C@]1(C)Br (some centres not stated)	0	5260	17.2	–	59	26	80	–
CCO[C@@H]1N(C2CC(N=[N+]=[N-])C(CO)O2)C(=O)NC(=O)[C@@]1(C)Cl (some centres not stated)	–	–	> 200	Not Active	–	–	–	–
CCO[C@@H]1N(C2CC(N=[N+]=[N-])C(CO)O2)C(=O)NC(=O)[C@@]1(C)Br (some centres not stated)	0	937	22.2	–	–	–	85	–
CCO[C@H]1N(C2CC(N=[N+]=[N-])C(CO)O2)C(=O)NC(=O)[C@]1(C)Cl (some centres not stated)	–	–	–	Not Active	–	–	–	IC50 (CCRF-CEM [9]): > 200 µM
CC(C)O[C@H]1N(C2CC(N=[N+]=[N-])C(CO)O2)C(=O)NC(=O)[C@]1(C)Br (some centres not stated)	–	35	> 200	–	–	–	–	–

From ChEMBL document CHEMBL1127432, “Synthesis, in vitro biological stability, and anti-HIV activity of 5-halo-6-alkoxy(or azido)-5,6-dihydro-3'-azido-3'-deoxythymidine diastereomers as potential prodrugs to 3'-azido-3'-deoxythymidine (AZT)” (J Med Chem, 1994)
